ChEMBL document CHEMBL1126811, “Fluorinated and iodinated dopamine agents: D2 imaging agents for PET and SPECT” (J Med Chem, 1993)
One block for each molecule: values may come before it.

Tests used:
[1] = test system: Rattus norvegicus; test: Uptake of radioligand [125I]FIDA1 by cerebellum in rat after 120 minutes after an intravenous injection is given (average of 3 rats); assay type: ADME, organism-based; details: in vivo, 2 h
Procedure, shortened: (§1)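 Male Sprague–Dawley rats (225–300 g) under ether anesthesia received radioiodinated tracer (8–10 μCi in 0.2 mL saline) into the femoral vein. They were killed by cardiac excision at set times. Cortex, striatum, hippocampus and cerebellum were dissected, weighed and gamma-counted. Results are % dose/gram against diluted injected dose.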

[2] = test system: Rattus norvegicus; test: Biodistribution of radioligand [125I]FIDA1 in muscle of rat after 120 minutes after an intravenous injection is given (average of 3 rats); assay type: ADME, organism-based, Muscle tissue; details: in vivo, 2 h
Procedure, shortened: (§2)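 Male Sprague–Dawley rats (225–300 g) were given 0.2 mL saline containing the radioiodinated ligand (8–10 μCi) into the femoral vein under ether anesthesia. They were killed at set times by cardiac excision. Organs were weighed and γ-counted against diluted aliquots of the injected dose and expressed as % dose/organ. Blood and muscle were taken as 7% and 40% of body weight. Three rats were used per point.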

[3] = test system: Rattus norvegicus; test: Biodistribution of radioligand [125I]FIDA1 in kidney of rat after 30 minutes after an intravenous injection is given (average of 3 rats); assay type: ADME, organism-based; details: in vivo, 0.5 h; procedure, shortened: as §2
[4] = test system: Rattus norvegicus; test: Biodistribution of radioligand [125I]FIDA1 in muscle of rat after 30 minutes after an intravenous injection is given (average of 3 rats); assay type: ADME, organism-based, Muscle tissue; details: in vivo, 0.5 h; procedure, shortened: as §2
[5] = test system: Rattus norvegicus; test: Biodistribution of radioligand [125I]FIDA1 in lung of rat after 30 minutes after an intravenous injection is given (average of 3 rats); assay type: ADME, organism-based; details: in vivo, 0.5 h; procedure, shortened: as §2
[6] = test system: Rattus norvegicus; test: Biodistribution of radioligand [125I]FIDA1 in blood of rat after 120 minutes after an intravenous injection is given (average of 3 rats); assay type: ADME, organism-based; details: in vivo, 2 h; procedure, shortened: as §2
[7] = test system: Rattus norvegicus; test: Uptake of radioligand [125I]-FIDA1 by hippocampus in rat after 30 minutes after an intravenous injection is given (average of 3 rats); assay type: ADME, organism-based; details: in vivo, 0.5 h; procedure, shortened: as §1
[8] = test system: Rattus norvegicus; test: Uptake of radioligand [125I]FIDA1 by striatum in rat after 30 minutes after an intravenous injection is given (average of 3 rats); assay type: ADME, organism-based; details: in vivo, 0.5 h; procedure, shortened: as §1
[9] = test system: Rattus norvegicus; test: Biodistribution of radioligand [125I]FIDA1 in spleen of rat after 30 minutes after an intravenous injection is given (average of 3 rats); assay type: ADME, organism-based; details: in vivo, 0.5 h; procedure, shortened: as §2
[10] = test system: Rattus norvegicus; test: Biodistribution of radioligand [125I]FIDA1 in liver of rat after 30 minutes after an intravenous injection is given (average of 3 rats); assay type: ADME, organism-based; details: in vivo, 0.5 h; procedure, shortened: as §2
[11] = test system: Rattus norvegicus; test: Biodistribution of radioligand [125I]FIDA1 in brain of rat after 30 minutes after an intravenous injection is given (average of 3 rats); assay type: ADME, organism-based; details: in vivo, 0.5 h; procedure, shortened: as §2
[12] = test system: Rattus norvegicus; test: Uptake of radioligand [125I]FIDA1 by hippocampus in rat after 60 minutes after an intravenous injection is given (average of 3 rats); assay type: ADME, organism-based; details: in vivo, 1 h; procedure, shortened: as §1
[13] = test system: Rattus norvegicus; test: Uptake of radioligand [125I]FIDA1 by cortex in rat after 2 minutes after an intravenous injection is given (average of 3 rats); assay type: ADME, organism-based; details: in vivo; procedure, shortened: as §1
[14] = test system: Rattus norvegicus; test: Biodistribution of radioligand [125I]FIDA1 in thyroid of rat after 30 minutes after an intravenous injection is given (average of 3 rats); assay type: ADME, organism-based, Thyroid gland; details: in vivo, 0.5 h; procedure, shortened: as §2
[15] = test system: Rattus norvegicus; test: Uptake of radioligand [125I]-FIDA1 by cortex in rat after 30 minutes after an intravenous injection is given (average of 3 rats); assay type: ADME, organism-based; details: in vivo, 0.5 h; procedure, shortened: as §1
[16] = test system: Rattus norvegicus; test: Uptake of radioligand [125I]FIDA1 by hippocampus in rat after 2 minutes after an intravenous injection is given (average of 3 rats); assay type: ADME, organism-based; details: in vivo; procedure, shortened: as §1
[17] = test system: Rattus norvegicus; test: Uptake of radioligand [125I]FIDA1 by cerebellum in rat after 30 minutes after an intravenous injection is given (average of 3 rats); assay type: ADME, organism-based; details: in vivo, 0.5 h; procedure, shortened: as §1
[18] = test system: Rattus norvegicus; test: Biodistribution of radioligand [125I]FIDA1 in heart of rat after 30 minutes after an intravenous injection is given (average of 3 rats); assay type: ADME, organism-based; details: in vivo, 0.5 h; procedure, shortened: as §2
[19] = test system: Rattus norvegicus; test: Uptake of radioligand [125I]FIDA1 by hippocampus in rat after 120 minutes after an intravenous injection is given (average of 3 rats); assay type: ADME, organism-based; details: in vivo, 2 h; procedure, shortened: as §1
[20] = test system: Rattus norvegicus; test: Biodistribution of radioligand [125I]FIDA1 in skin of rat after 30 minutes after an intravenous injection is given (average of 3 rats); assay type: ADME, organism-based, Zone of skin; details: in vivo, 0.5 h; procedure, shortened: as §2
[21] = test system: Rattus norvegicus; test: Uptake of radioligand [125I]-FIDA1 by hippo-campus in rat after 60 minutes after an intravenous injection is given (average of 3 rats); assay type: ADME, organism-based; details: in vivo, 1 h; procedure, shortened: as §1
[22] = test system: Rattus norvegicus; test: Uptake of radioligand [125I]FIDA1 by cortex in rat after 30 minutes after an intravenous injection is given (average of 2 rats); assay type: ADME, organism-based; details: in vivo, 0.5 h; procedure, shortened: as §1
[23] = test system: Rattus norvegicus; test: Biodistribution of radioligand [125I]FIDA1 in brain of rat after 30 minutes after an intravenous injection is given (average of 2 rats); assay type: ADME, organism-based; details: in vivo, 0.5 h
[24] = test system: Rattus norvegicus; test: Biodistribution of radioligand [125I]FIDA1 in spleen of rat after 30 minutes after an intravenous injection is given (average of 2 rats); assay type: ADME, organism-based; details: in vivo, 0.5 h
[25] = test system: Rattus norvegicus; test: Uptake of radioligand [125I]-FIDA1 by cerebellum in rat after 30 minutes after an intravenous injection is given (average of 2 rats); assay type: ADME, organism-based; details: in vivo, 0.5 h; procedure, shortened: as §1
[26] = test system: Rattus norvegicus; test: Biodistribution of radioligand [125I]FIDA1 in skin of rat after 30 minutes after an intravenous injection is given (average of 2 rats); assay type: ADME, organism-based, Zone of skin; details: in vivo, 0.5 h
[27] = test system: Rattus norvegicus; test: Biodistribution of radioligand [125I]FIDA1 in liver of rat after 30 minutes after an intravenous injection is given (average of 2 rats); assay type: ADME, organism-based; details: in vivo, 0.5 h
[28] = test system: Rattus norvegicus; test: Biodistribution of radioligand [125I]FIDA1 in muscle of rat after 30 minutes after an intravenous injection is given (average of 2 rats); assay type: ADME, organism-based, Muscle tissue; details: in vivo, 0.5 h
[29] = test system: Rattus norvegicus; test: Biodistribution of radioligand [125I]FIDA1 in muscle of rat after 120 minutes after an intravenous injection is given (average of 2 rats); assay type: ADME, organism-based, Muscle tissue; details: in vivo, 2 h
[30] = test system: Rattus norvegicus; test: Biodistribution of radioligand [125I]FIDA1 in thyroid of rat after 30 minutes after an intravenous injection is given (average of 2 rats); assay type: ADME, organism-based, Thyroid gland; details: in vivo, 0.5 h
[31] = test system: Rattus norvegicus; test: Uptake of radioligand [125I]FIDA1 by hippo-campus in rat after 30 minutes after an intravenous injection is given (average of 2 rats); assay type: ADME, organism-based; details: in vivo, 0.5 h; procedure, shortened: as §1
[32] = test system: Rattus norvegicus; test: Biodistribution of radioligand [125I]FIDA1 in lung of rat after 30 minutes after an intravenous injection is given (average of 2 rats); assay type: ADME, organism-based; details: in vivo, 0.5 h
[33] = test system: Rattus norvegicus; test: Uptake of radioligand [125I]FIDA1 by striatum in rat after 30 minutes after an intravenous injection is given (average of 2 rats); assay type: ADME, organism-based; details: in vivo, 0.5 h; procedure, shortened: as §1
[34] = test system: Rattus norvegicus; test: Biodistribution of radioligand [125I]FIDA1 in heart of rat after 30 minutes after an intravenous injection is given (average of 2 rats); assay type: ADME, organism-based; details: in vivo, 0.5 h
[35] = test system: Rattus norvegicus; test: Uptake of radioligand [125I]FIDA1 by hippo-campus in rat after 2 minutes after an intravenous injection is given (average of 3 rats); assay type: ADME, organism-based; details: in vivo; procedure, shortened: as §1
[36] = test system: Rattus norvegicus; test: Uptake of radioligand [125I]FIDA1 by hippo-campus in rat after 120 minutes after an intravenous injection is given (average of 3 rats); assay type: ADME, organism-based; details: in vivo, 2 h; procedure, shortened: as §1

- Dose/g [1]: 0.0016%
- Dose/organ [2]: 0.76%
- Dose/organ [3]: 1.42%
- Dose/organ [4]: 8.24%
- Dose/organ [5]: 0.66%
- Dose/organ [6]: 0.51%
- Dose/g [7]: 0.05%
- Dose/g [8]: 0.24%
- Dose/organ [9]: 0.31%
- Dose/organ [10]: 22.4%
- Dose/organ [11]: 0.11%
- Dose/g [12]: 0.007%
- Dose/g [13]: 0.25%
- Dose/organ [14]: 0.03%
- Dose/g [15]: 0.05%
- Dose/g [16]: 0.25%
- Dose/g [17]: 0.03%
- Dose/organ [18]: 0.14%
- Dose/g [19]: 0.0006%
- Dose/organ [20]: 4.97%
Structure (SMILES): CCN1CCC[C@H]1CNC(=O)c1cc(I)cc(OC)c1OCCF

- Dose/g [1]: 0.01%
- Dose/g [21]: 0.05%
- Dose/organ [3]: 2.96%
- Dose/g [22]: 0.14%
- Dose/organ [23]: 0.21%
- Dose/organ [24]: 0.43%
- Dose/g [25]: 0.09%
- Dose/organ [26]: 7.04%
- Dose/organ [27]: 12.69%
- Dose/organ [28]: 10.87%
- Dose/organ [29]: 2.04%
- Dose/organ [30]: 0.04%
- Dose/g [31]: 0.14%
- Dose/organ [32]: 1.06%
- Dose/g [13]: 0.63%
- Dose/g [33]: 0.4%
- Dose/organ [34]: 0.16%
- Dose/g [35]: 0.47%
- Dose/g [36]: 0.01%
Structure (SMILES): COc1cc(I)cc(C(=O)NC[C@@H]2CCCN2Cc2ccc(F)cc2)c1OC
